What was measured:
Jurkat = experiment: Inhibition of NFAT-mediated luciferase gene transcription in human jurkat J77 cell line after 6 hrs; type: functional, cell-based
In short: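 Jurkat J77 cells electroporated (300 V, 800 μF) with NFAT-luciferase plasmid (four NFAT sites), grown 24 h in FBS-RPMI. Pretreated 1 h with compound (0.1-1000 μM, DMSO stocks), then stimulated with PMA plus anti-CD3 (2 μg/well) for 6 h. Lysate luciferase read; sigmoidal fit of RLU vs log concentration, IC50 = 50% drop versus DMSO control; mean ± S.E., n = 4.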

[1] = tested on: Panel NCI-62 (62 carcinoma cell lines); experiment: Antiproliferative activity against human NCI62 cell line after 48 hrs; type: functional
In short: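 NCI 60-panel screen (62 cell lines): cells grown 24 h in supplemented RPMI 1640, then exposed to drug 48 h at 5 concentrations, 10^-8 to 10^-4 M. Stopped with cold trichloroacetic acid, fixed, sulforhodamine B stained, bound dye solubilized and absorbance read. Growth inhibition from time-zero, control and treated absorbances; GI50 as mean ± S.D. across 62 lines.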

SMILES	IC50 (Jurkat) [µM]	GI50 [1] [µM]
CC(NC(=O)Cc1ccc(OP(=O)(OCc2ccc([N+](=O)[O-])o2)N(C)CCCCCl)cc1)c1ccc(OCC2CCCCC2)c(C(N)=O)c1 (stereo not given)	9	3
CC(NC(=O)c1ccc(NP(=O)(OCc2ccc([N+](=O)[O-])o2)N(C)CCCCCl)cc1)c1ccc(OCC2CCCCC2)c(C(N)=O)c1 (stereo not given)	16	18
CC(NC(=O)c1ccc(OP(=O)(OCc2ccc([N+](=O)[O-])o2)N(C)CCCCCl)cc1)c1ccc(OCC2CCCCC2)c(C(N)=O)c1 (stereo not given)	31	12
CC(=O)N[C@@H](Cc1ccc(NP(=O)(OCc2ccc([N+](=O)[O-])o2)N(C)CCCCCl)cc1)C(=O)NC(C)c1ccc(OCC2CCCCC2)c(C(N)=O)c1 (stereo not given in full)	28	
CC(NC(=O)Cc1ccc(NP(=O)(OCc2ccc([N+](=O)[O-])o2)N(C)CCCCCl)cc1)c1ccc(OCC2CCCCC2)c(C(N)=O)c1 (stereo not given)	20	
CC(=O)N[C@@H](Cc1ccc(OP(=O)(OCc2ccc([N+](=O)[O-])o2)N(C)CCCCCl)cc1)C(=O)NC(C)c1ccc(OCC2CCCCC2)c(C(N)=O)c1 (stereo not given in full)	21	6

Reference: ChEMBL document CHEMBL1148508, “Design and synthesis of phosphotyrosine peptidomimetic prodrugs” (J Med Chem, 2006)
